The target in experiment [1] is Human immunodeficiency virus type 1 reverse transcriptase (Human immunodeficiency virus 1, UniProt Q72547, Y181C). In words: Inhibitory concentration against HIV-1 mutant Y181C reverse transcriptase. In outline:
(§1)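 HIV-1 RT is at 0.63 nM in 50 mM Tris pH 7.8 with 4 mM DTT, 60 mM NaCl, 2 mM MgCl2, 0.02% Chaps, 4.8 μg/mL poly(rC)/oligo(dG) and 0.45 μM [3H]dGTP. Incubation is 30 min at room temperature in triplicate wells; [3H] incorporation is read after acid precipitation, minus EDTA background.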

Experiment [2] concerns the target Human immunodeficiency virus type 1 reverse transcriptase (Human immunodeficiency virus 1, UniProt Q72547, G190A). In words: Inhibition against HIV-1 mutant G190A reverse transcriptase […].
The target of experiment [3] is Human immunodeficiency virus type 1 reverse transcriptase (Human immunodeficiency virus 1, UniProt Q72547, K103N). In words: Inhibition against HIV-1 mutant K103N reverse transcriptase […].
For experiment [4], the target named is Human immunodeficiency virus type 1 reverse transcriptase (Human immunodeficiency virus 1, UniProt Q72547, Y188L). In words: Inhibitory concentration against HIV-1 mutant Y188L reverse transcriptase. In outline:
as §1

In experiment [5] the target is Human immunodeficiency virus type 1 reverse transcriptase (Human immunodeficiency virus 1, UniProt Q72547, V106A). In words: Inhibition against HIV-1 mutant V106A reverse transcriptase […].
In experiment [6] the target is Human immunodeficiency virus type 1 reverse transcriptase (Human immunodeficiency virus 1, UniProt Q72547, P236L). Nature of the experiment: Inhibition against HIV-1 mutant P236L reverse transcriptase […].
The target in experiment [7] is Human immunodeficiency virus type 1 reverse transcriptase (Human immunodeficiency virus 1, UniProt Q72547). In words: Inhibitory concentration against HIV-1 wild type reverse transcriptase. In outline: as §1
Experiment [8] deals with Human immunodeficiency virus type 1 reverse transcriptase (Human immunodeficiency virus 1), Q72547 [Y181C]. Nature of the experiment: Inhibition against HIV-1 mutant Y181C reverse transcriptase at 1 mM.
Experiment [9] has as its target Human immunodeficiency virus type 1 reverse transcriptase (Human immunodeficiency virus 1) (UniProt Q72547). Nature of the experiment: Inhibition against HIV-1 wild type reverse transcriptase […].
Experiment [10] relates to Human immunodeficiency virus type 1 reverse transcriptase (Human immunodeficiency virus 1), Q72547 [[…]]. In words: Inhibition against HIV-1 mutant Y188L reverse transcriptase at 1 mM.

The term IC50 denotes the concentration needed to halve the response being measured. The low end stands for greater potency, the high end for weaker potency. One may read the inhibition as the drop in the measured response relative to a control, in per cent. As for `CCN1c2ncccc2C(=O)N(C)c2ccc(-c3c[nH]c4ccc(OC)cc34)nc21`, the IC50 in [1] was 0.23 µM; in [2], 0.6 µM; in experiment [3] it was 0.935 µM; in [4], 0.73 µM; in experiment [5], 3.09 µM; in experiment [6], 0.404 µM. The molecule further registered an IC50 in experiment [7] of 0.2 µM. The inhibition in experiment [8] came out at 45%; in [9], 61%; in experiment [10] it was 58%.
For `CCN1c2ncccc2C(=O)N(C)c2ccc(-c3c[nH]c4cccnc34)nc21`, the values for the inhibition in [8], in experiment [9] and in experiment [10] were 18%, 21% and 37%, respectively.
Regarding `CCN1c2ncccc2C(=O)N(C)c2ccc(-c3cc[nH]c3)nc21`, the IC50 was 0.05 µM in [1]; 0.32 µM in experiment [2]; 0.1 µM in experiment [4]; 1 µM in experiment [5]; 0.033 µM in experiment [7]. In addition, the inhibition in [8] was found to be 91%; in experiment [9], 95%; in [10], 78%.
For the molecule `CCN1c2ncccc2C(=O)N(C)c2ccc(-c3c[nH]c4ccncc34)nc21`, the IC50 in experiment [1] was 0.222 µM; in [7], 0.13 µM. Besides, the inhibition in [8] amounted to 66%; in [9], 87%; in experiment [10], 3%.
Consider `CCN1c2ncccc2C(=O)N(C)c2ccc(-c3c[nH]c4ncccc34)nc21`, for which the IC50 in experiment [1] was determined as 0.2 µM; in experiment [4] it was 1.3 µM; in experiment [7], 0.21 µM. Besides, the values for the inhibition in experiment [8], in experiment [9] and in [10] were 70%, 76% and 39%, respectively.
As to `CCN1c2ncccc2C(=O)N(C)c2ccc(-c3c[nH]c4cnccc34)nc21`, the concentration for half-maximal inhibition (IC50) in experiment [1] is 0.098 µM; in [2], 0.019 µM; in [3], 0.032 µM; in experiment [4], 0.384 µM; in [5], 0.228 µM; in experiment [6] it was under 0.001 µM. The midpoint of inhibition in experiment [7], the IC50, lay at 0.044 µM. In addition, the values for the inhibition in [8], in experiment [9] and in [10] were 81%, 94% and 64%, respectively.
As for `CCN1c2ncccc2C(=O)N(C)c2ccc(-c3c[nH]c4ccccc34)nc21`, the IC50 in [1] turned out to be 0.028 µM; in experiment [2], 0.012 µM; in experiment [3], 0.097 µM; in [4] it was 0.09 µM; in experiment [5] it was 0.049 µM; in [6], 0.079 µM. This molecule gave an IC50 in experiment [7] of 0.028 µM. For the same molecule, the results for the inhibition in experiment [8], in [9] and in experiment [10] were 93%, 96% and 72%, respectively.
Consider `CCN1c2ncccc2C(=O)N(C)c2ccc(-c3c[nH]c4ccc(F)cc34)nc21`, for which the IC50 in experiment [1] came to 0.555 µM; in experiment [7], 0.706 µM. The inhibition is 59% in experiment [8], 63% in experiment [9] and 17% in experiment [10].
